From ChEMBL document CHEMBL4316604, “Discovery of Isaindigotone Derivatives as Novel Bloom's Syndrome Protein (BLM) Helicase Inhibitors That Disrupt the BLM/DNA Interactions and Regulate the Homologous Recombination Repair” (J Med Chem, 2019)
Active and inactive are the calls of the source. The rule behind the calls is not given here.

How the values were obtained:
[1] = tested on: HCT-116; experiment: Induction of apoptosis in human HCT116 cells assessed as apoptotic cells at 2 uM after 48 hrs by Hoechst/propidium iodide-staining based flow cytometry (reference value: 1.09%); assay type: functional
[2] = tested on: HCT-116; experiment: Induction of apoptosis in human HCT116 cells assessed as increase in cleaved caspase 7 expression at 2 uM after 48 hrs by Western blot analysis; assay type: functional, cell-based
Method in brief: (§1)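 HCT116 cells treated with ligand (DNA-damage proteins 24 h, apoptosis proteins 48 h), lysed in RIPA at 4 °C. 40 μg protein per lane resolved by SDS-PAGE, blotted to PVDF, probed with damage and apoptosis antibody panels; β-actin loading control; chemiluminescent detection.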

[3] = target: T1, RecQ-like DNA helicase BLM (Homo sapiens, UniProt P54132); experiment: Inhibition of BLM recruitment to DSB sites on chromosomes in human HCT116 cells at 0.5 to 1 uM after 48 hrs by ChIP assay; assay type: cell-based
Method in brief: (§2)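 HCT116 cells co-transfected with HRR(−) reporter DSB model (or chromosomal I-SceI DSBs) and I-SceI; after 24 h given 0–2 μM ligand for 24 h. Crosslinked in 1% formaldehyde, chromatin digested by micrococcal nuclease to 0.2–0.5 kb, IP with anti-BLM or anti-RAD51 (IgG control). qPCR at DSB sites, normalised to untreated; triplicate.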

[4] = tested on: DNA; experiment: Binding affinity to DNA (unknown origin) up to 2 molar ratio by ITC; assay type: nucleic-acid assay
Method in brief: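 ITC at 25 °C in 2 mM MgCl2, 10 mM KH2PO4, pH 7.5: ligand (0.6 mM, syringe) titrated in 10 μL injections, 300 s apart, into BLM642-1296 wild-type or point mutant, or DNA (0.04 mM, cell). His-tagged BLM from E. coli BL21(DE3), induced with […] at 16 °C for 24 h. Heats integrated, fitted to 1:1 model for KD.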

[5] = tested on: HCT-116; experiment: Induction of apoptosis in human HCT116 cells assessed as up-regulation of CHK1 phosphorylation up to 2 uM after 24 hrs by Western blot analysis
[6] = target: T1, RecQ-like DNA helicase BLM; experiment: Inhibition of 5'-biotin labeled duplex forked-DNA binding to BLM (unknown origin) assessed as increase in unbound DNA levels after 1 hr by ELISA
Method in brief: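 Biotinylated forked DNA (50 nM) immobilised on streptavidin plates overnight at 4 °C. BLM or mutant (100 nM final) premixed with serially halved ligand in 3% BSA blocking buffer, ≤1% DMSO, 1 h on ice. Applied to the blocked plate for 1 h at 37 °C. Bound BLM detected with anti-BLM and HRP secondary, TMB, A450; Hill fit.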

[7] = target: T1, RecQ-like DNA helicase BLM; experiment: Inhibition of BLM in human HCT116 cells assessed as induction of HRR up-regulation after 24 hrs by GFP-based flow cytometry; assay type: cell-based
Method in brief: (§3)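 HCT116 cells (2×10^5) co-transfected with DR-GFP HRR reporter and I-SceI plasmid; 24 h later treated with 0–2 μM ligand (reference 0–50 μM); BLM siRNA knockdown where stated. GFP-positive cells counted by flow cytometry and normalised to untreated; triplicate, mean ± SD.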

[8] = target: T1, RecQ-like DNA helicase BLM; experiment: Inhibition of His-tagged BLM (unknown origin) expressed in Escherichia coli BL21 (DE3) assessed as reduction in BLM helicase unwinding activity at 50 uM using 5'-biotin labeled forked-DNA as substrate after 1 hr by PAGE analysis
Method in brief: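 BLM642-1296 (His-tagged, E. coli BL21(DE3)) preincubated with ligand (1.0, 10, 50 μM; ≤1% DMSO) for 1 h at 4 °C. Reaction: 8 nM annealed 5′-biotin duplex forked DNA, 32 nM BLM, 2 mM ATP, 0.1% BSA, 1 h.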

[9] = tested on: HCT-116; experiment: Antiproliferative activity against human HCT116 cells up to 2 uM incubated up to 15 days by MTT assay; assay type: functional, cell-based
[10] = target: T1, RecQ-like DNA helicase BLM; experiment: Inhibition of His-tagged BLM (unknown origin) expressed in Escherichia coli BL21 (DE3) assessed as reduction in BLM helicase unwinding activity using 5'-biotin labeled forked-DNA as substrate after 1 hr by PAGE analysis
[11] = tested on: HCT-116; experiment: Effect on RAD51 protein expression in human HCT116 cells at 1 to 2 after 24 hrs; assay type: functional, cell-based; method in brief: as §1
[12] = target: T1, RecQ-like DNA helicase BLM; experiment: Inhibition of 5'-biotin labeled forked-DNA binding to BLM in human HCT116 cells assessed as increase in unbound DNA levels at 1 uM after 1 hr by Western blot-based pull down assay; assay type: cell-based
Method in brief: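 Biotinylated duplex forked DNA loaded on streptavidin magnetic beads overnight at 4 °C. HCT116 RIPA lysate incubated with beads plus ligand for 1 h at 25 °C. Bead eluate and supernatant analysed for BLM by SDS-PAGE/western blot.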

[13] = tested on: HCT-116; experiment: Antiproliferative activity against human HCT116 cells after 24 hrs in presence of siRNA by MTT assay; assay type: functional, cell-based; details: in the assay text read “after 48 hrs” for “after 24 hrs”
Method in brief: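 HCT116 cells (5×10^3/well) grown 24 h, then exposed to 0–50 μM test agent; for knockdown, cells pre-treated with 50 nM BLM siRNA for 24 h first.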

[14] = target: T1, RecQ-like DNA helicase BLM; experiment: Inhibition of BLM in human HCT116 cells assessed as induction of RAD51 recruitment to DSB sites on HRR at 0.5 to 1 uM after 48 hrs by ChIP assay; assay type: cell-based; method in brief: as §2
[15] = target: T1, RecQ-like DNA helicase BLM; experiment: Inhibition of BLM in human HCT116 cells assessed as induction of HRR up-regulation at 1 uM after 24 hrs in presence of siRNA by GFP-based flow cytometry; assay type: cell-based; method in brief: as §3
[16] = target: T1, RecQ-like DNA helicase BLM; experiment: Inhibition of BLM in human HCT116 cells assessed as DNA damage by measuring gammaH2AX up to 2 uM after 48 hrs by […]; assay type: cell-based
[17] = tested on: HCT-116; experiment: Chemosensitization activity in human HCT116 cells assessed as cisplatin-induced antiproliferative activity at 1.25 uM in presence of cisplatin after 24 hrs by MTT assay (reference value: 15.4%); assay type: functional
[18] = tested on: HCT-116; experiment: Induction of apoptosis in human HCT116 cells assessed as up-regulation of p53 phosphorylation up to 2 uM after 48 hrs by Western blot analysis; assay type: functional, cell-based
[19] = target: T1, RecQ-like DNA helicase BLM; experiment: Inhibition of BLM in human HCT116 cells assessed as induction of RAD51 recruitment to DSB sites on chromosomes at 0.5 to 1 uM after 48 hrs by ChIP assay; assay type: cell-based; method in brief: as §2
[20] = target: T1, RecQ-like DNA helicase BLM; experiment: Inhibition of 5'-biotin labeled duplex forked-DNA binding to BLM (unknown origin) assessed as increase in unbound DNA levels at 0.5 to 1 uM after 1 hr by filter-binding assay
Method in brief: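 BLM (100 nM) preincubated with 0.5 or 1.0 μM ligand for 1 h at 37 °C, then mixed with 8 nM biotinylated duplex forked DNA. Vacuum-filtered through nitrocellulose over nylon membranes; DNA UV-crosslinked and detected by chemiluminescence. Dot grey levels give bound (upper) vs free (lower) DNA, relative to total.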

[21] = tested on: HCT-116; experiment: Induction of apoptosis in human HCT116 cells assessed as up-regulation of CHK2 phosphorylation up to 2 uM after 24 hrs by Western blot analysis

T1 sequence (P54132 whole entry): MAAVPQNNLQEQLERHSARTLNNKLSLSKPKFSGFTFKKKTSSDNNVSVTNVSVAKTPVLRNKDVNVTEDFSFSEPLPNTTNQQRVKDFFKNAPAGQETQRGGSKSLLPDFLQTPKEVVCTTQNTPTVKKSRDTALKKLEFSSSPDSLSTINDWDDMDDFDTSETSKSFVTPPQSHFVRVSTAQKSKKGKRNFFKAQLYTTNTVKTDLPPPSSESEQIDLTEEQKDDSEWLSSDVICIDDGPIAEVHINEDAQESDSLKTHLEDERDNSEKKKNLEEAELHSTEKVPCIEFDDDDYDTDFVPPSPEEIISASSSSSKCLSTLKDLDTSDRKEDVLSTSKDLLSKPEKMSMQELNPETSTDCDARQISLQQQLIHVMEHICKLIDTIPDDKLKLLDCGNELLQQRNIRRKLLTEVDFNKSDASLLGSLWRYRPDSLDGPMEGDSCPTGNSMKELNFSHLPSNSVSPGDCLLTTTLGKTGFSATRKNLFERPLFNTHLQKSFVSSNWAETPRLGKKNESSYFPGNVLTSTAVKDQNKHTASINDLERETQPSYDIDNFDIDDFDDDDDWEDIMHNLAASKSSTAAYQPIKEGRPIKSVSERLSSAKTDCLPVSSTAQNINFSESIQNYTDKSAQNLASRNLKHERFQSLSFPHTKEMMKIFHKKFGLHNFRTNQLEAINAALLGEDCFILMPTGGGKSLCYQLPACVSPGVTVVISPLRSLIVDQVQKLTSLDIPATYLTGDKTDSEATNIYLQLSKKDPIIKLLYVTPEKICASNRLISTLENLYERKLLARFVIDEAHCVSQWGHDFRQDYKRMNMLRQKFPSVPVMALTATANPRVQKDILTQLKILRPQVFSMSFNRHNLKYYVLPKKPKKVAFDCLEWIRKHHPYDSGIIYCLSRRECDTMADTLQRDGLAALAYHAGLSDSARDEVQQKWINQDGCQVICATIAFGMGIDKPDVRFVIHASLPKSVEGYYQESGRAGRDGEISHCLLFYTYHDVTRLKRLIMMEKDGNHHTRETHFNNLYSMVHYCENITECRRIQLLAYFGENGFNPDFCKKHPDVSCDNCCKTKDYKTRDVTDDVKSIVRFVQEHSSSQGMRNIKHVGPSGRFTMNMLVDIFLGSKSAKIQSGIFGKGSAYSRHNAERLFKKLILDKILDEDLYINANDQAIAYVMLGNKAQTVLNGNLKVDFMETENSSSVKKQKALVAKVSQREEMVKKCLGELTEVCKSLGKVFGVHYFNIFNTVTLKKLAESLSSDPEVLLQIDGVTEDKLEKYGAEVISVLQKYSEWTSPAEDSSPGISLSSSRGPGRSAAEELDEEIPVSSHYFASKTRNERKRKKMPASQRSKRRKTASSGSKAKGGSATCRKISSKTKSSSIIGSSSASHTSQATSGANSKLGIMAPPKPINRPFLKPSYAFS

inhibition [3]: Active | Activity [4]: inactive | IC50 [6]: 3950 nM | inhibition [6]: Dose-dependent effect | inhibition [7]: Dose-dependent effect | inhibition [8]: Active | IC50 [10]: 950 nM | inhibition [12]: 84.3% | inhibition [14]: Active | inhibition [15]: Active | inhibition [19]: Active | inhibition [20]: Active
Compound: CCN(CC)CCCNc1cc2nc3n(c(=O)c2cc1F)CC/C3=C\c1ccc(C(C)C)cc1
Activity [1]: 71.59% | Activity [2]: Active | Activity [5]: Dose-dependent effect | Activity [9]: Active | Activity [11]: inactive | Activity [13]: inactive | inhibition [16]: Active | Activity [17]: 71.2% | Activity [18]: Dose-dependent effect | Activity [21]: Dose-dependent effect
